Assay results: paper PMC5696082 (Analytical biochemistry, 2017)

Legend:
[1] = target: T1, hCE2 (Homo sapiens, UniProt O00748); test: Kinetic properties; format: biochemical
T1 sequence (O00748 27-559): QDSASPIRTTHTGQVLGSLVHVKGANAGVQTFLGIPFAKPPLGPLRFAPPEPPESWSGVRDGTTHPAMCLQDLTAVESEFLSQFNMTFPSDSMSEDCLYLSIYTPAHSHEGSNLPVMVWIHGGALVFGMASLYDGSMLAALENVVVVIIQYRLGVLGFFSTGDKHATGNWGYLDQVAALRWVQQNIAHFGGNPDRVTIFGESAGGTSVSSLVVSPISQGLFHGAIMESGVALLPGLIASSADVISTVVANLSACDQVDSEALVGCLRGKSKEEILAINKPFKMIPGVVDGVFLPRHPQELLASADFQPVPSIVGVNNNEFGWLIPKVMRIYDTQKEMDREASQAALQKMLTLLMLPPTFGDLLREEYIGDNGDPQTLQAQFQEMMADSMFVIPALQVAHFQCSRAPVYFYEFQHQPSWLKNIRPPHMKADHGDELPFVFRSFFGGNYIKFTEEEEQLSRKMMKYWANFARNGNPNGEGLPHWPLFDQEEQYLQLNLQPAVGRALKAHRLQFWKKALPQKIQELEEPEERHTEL

[2] = target: T2, hCE1 (Homo sapiens, UniProt P23141); test: Limit of detection and quantification for hCE1 using partially purified enzyme; format: biochemical; conditions: for LOD for hCE1: S/N > 3; for LOD for hCE1 / LOQ for hCE1: [S] = 50 µM; for LOQ for hCE1: S/N > 9
T2 sequence (P23141 18-567): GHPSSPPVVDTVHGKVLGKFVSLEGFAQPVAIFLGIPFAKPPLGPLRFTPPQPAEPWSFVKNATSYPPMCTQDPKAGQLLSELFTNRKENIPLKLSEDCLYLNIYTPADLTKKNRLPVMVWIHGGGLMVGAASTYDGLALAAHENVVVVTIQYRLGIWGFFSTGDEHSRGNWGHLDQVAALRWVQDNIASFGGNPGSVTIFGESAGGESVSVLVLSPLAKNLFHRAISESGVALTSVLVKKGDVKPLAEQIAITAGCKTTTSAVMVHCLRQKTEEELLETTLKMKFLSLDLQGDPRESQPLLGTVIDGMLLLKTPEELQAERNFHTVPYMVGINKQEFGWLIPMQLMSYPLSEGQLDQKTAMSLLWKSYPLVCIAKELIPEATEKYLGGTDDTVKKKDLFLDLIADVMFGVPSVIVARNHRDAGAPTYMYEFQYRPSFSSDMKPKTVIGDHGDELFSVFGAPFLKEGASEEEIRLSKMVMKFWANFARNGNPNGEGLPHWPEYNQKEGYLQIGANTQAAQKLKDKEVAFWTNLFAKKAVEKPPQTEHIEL
Outline: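 Partially purified recombinant hCE1, without any matrix, diluted into wells with substrate at 50 µM. Assay run in 100 mM sodium phosphate, pH 8, 0.1 mg/mL BSA, 1% DMSO, at 37°C. S/N taken as mean signal of enzyme wells over the SD of […], quadruplicates in one experiment. LOD set as the lowest level with S/N > 3; LOQ as S/N > 9.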

[3] = test system: Kidney S9; test: Substrate hydrolysis by pooled tissue S9, kidney; format: biochemical, human
Outline: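 Commercial pooled human tissue S9 fraction added to substrate at 50 µM final in 100 mM sodium phosphate, pH 8.0, 0.1 mg/mL BSA. Fluorescence monitored every 30 s for at least 10 min at 37°C. Specific activity given as the mean of triplicates in one experiment, or mean ± standard deviation of 3 independent experiments run in triplicate.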

[4] = Kinetic mode (30 s intervals for 30 minutes)

KM for hCE2, fold lower than that of hCE1 [1]: 3 fold
Time over which hCE1 hydrolysis remained linear [2]: at least 24 hours
LOD for hCE1 ([2]; Endpoint mode 1 hour): 0.06 ng
LOQ for hCE1 ([2]; Endpoint mode 1 hour): 2.0 ng
LOD for hCE1 ([2]; Endpoint mode 4 hours): 0.03 ng
LOQ for hCE1 ([2]; Endpoint mode 4 hours): 0.12 ng
LOD for hCE1 ([2]; Endpoint mode 24 hours): 0.008 ng
LOQ for hCE1 ([2]; Endpoint mode 24 hours): 0.03 ng
LOD for hCE1 [2, 4]: 3.9 ng
LOQ for hCE1 [2, 4]: 16 ng
Limit of quantification for hCE1, fold higher than CMNA ([2]; kinetic mode, short time (<30 minutes)): 4 fold
Compound: CCCCC(C)CCC(=O)Nc1ccc(OC)nc1C (stereo not drawn) [4-MOMMP, N-(6-methoxy-2-methylpyridin-3-yl)-4-methyloctanamide]
Hydrolysis Specific Activity [3]: <0.05 pmol/min/µg
